KCNK9 inh – human KCNK9 channel inhibition; HEK293 KCNK9, FluxOR thallium flux fluorescence; stronger effect = lower value; B-score at 10 µM; 310,000 compounds, 1.2% hits; AID 488922;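 active = ratio B-score over 3 SD below the library mean, with starting fluorescence within 5 SD of its mean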;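 note: negative B-score means less thallium flux so channel inhibition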
hERG protect – hERG (human) protection from proarrhythmic block; Q12809; CHO-hERG, FluxOR thallium flux, dofetilide IC70 present; activation (rescue from dofetilide block), less the hit threshold, % at 10 µM; 310,000 compounds, 0.51% hits; AID 1511;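 active = activation above the mean of controls blocked by dofetilide plus 5 SD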;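 note: thallium influx through hERG after potassium depolarization seen as dye fluorescence rise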
KCNK3 inh – human KCNK3 channel inhibition, primary screen; CHO-KCNK3 thallium flux, FluxOR fluorescence; stronger effect = lower value; B-score at 10 µM; 340,000 compounds, 0.84% hits;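 active = B-score under library mean minus 4 SD, starting fluorescence ratio at most library mean plus 5 SD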;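 note: more negative B-score means stronger inhibition of thallium flux through KCNK3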
KCNQ1 pot – potentiators or activators of human KCNQ1 potassium channel | P51787 | CHO-K1 KCNQ1, thallium flux FluxOR fluorescence; stronger effect = higher value | B-score at 10 µM | 310,000 compounds, 0.35% hits;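 active = fluorescence ratio B-score, a plate-corrected score, at least three library SD, with initial intensity B-score within 5 SD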
Target sequence (P51787 whole entry, looked up): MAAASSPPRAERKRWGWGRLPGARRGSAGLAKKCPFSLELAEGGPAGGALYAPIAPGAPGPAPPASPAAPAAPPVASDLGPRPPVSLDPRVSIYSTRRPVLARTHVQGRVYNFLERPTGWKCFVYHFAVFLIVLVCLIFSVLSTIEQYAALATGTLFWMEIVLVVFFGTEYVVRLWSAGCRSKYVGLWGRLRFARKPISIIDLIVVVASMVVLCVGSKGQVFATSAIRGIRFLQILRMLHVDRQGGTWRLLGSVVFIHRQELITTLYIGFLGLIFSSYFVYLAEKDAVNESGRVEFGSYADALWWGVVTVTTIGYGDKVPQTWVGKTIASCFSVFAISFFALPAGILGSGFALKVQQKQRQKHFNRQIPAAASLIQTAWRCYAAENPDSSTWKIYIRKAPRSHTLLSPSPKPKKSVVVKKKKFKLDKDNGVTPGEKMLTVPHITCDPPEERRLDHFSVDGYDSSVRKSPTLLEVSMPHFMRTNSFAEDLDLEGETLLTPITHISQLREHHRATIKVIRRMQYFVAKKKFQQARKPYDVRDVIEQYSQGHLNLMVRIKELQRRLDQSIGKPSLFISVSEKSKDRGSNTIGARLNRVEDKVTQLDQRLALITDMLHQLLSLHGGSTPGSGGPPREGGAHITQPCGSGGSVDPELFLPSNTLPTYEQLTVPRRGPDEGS
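assay system = KCNQ1-transfected CHO-K1 cells | medium = assay buffer with matched DMSO | probe or stimulus = depolarizing K+/Tl+ stimulus, K2SO4 and Tl2SO4 each 12.5 mM in 5x stock | dosing = single dose | incubation = dye 90 min, compound 20 min, room temperature | detection = kinetic FluxOR fluorescence, 10 s baseline plus 110 s post-stimulus | evaluation = ratio B score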
Kir21 block – inhibitors of mouse Kir2.1 inward-rectifier potassium channel. HEK293-Kir2.1, FluxOR thallium flux fluorescence; stronger effect = lower value. B-score at 10 µM. P35561. 310,000 compounds, 0.85% hits;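 active = fluorescence ratio B-score at or below minus 3 SD of library scores, with starting-brightness B-score within 2 SD, cut at about -4.2 in these data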;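 note: channel flux triggered by added potassium and thallium sulfate stimulus; B-score of peak minus minimum fluorescence over baseline after thallium stimulus; more negative B-score means stronger Kir2.1 block with less thallium influx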
KCNQ1 inh – human KCNQ1 channel inhibition; P51787; CHO-K1 KCNQ1, FluxOR thallium flux fluorescence; stronger effect = higher value; B-score at 10 µM; 310,000 compounds, 1.3% hits;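 active = compounds whose thallium flux B-score, printed positive for inhibition, exceeds three library SD while starting fluorescence stays within three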;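 note: channel opened by potassium depolarization with thallium stimulus after 20 min compound exposure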
KCNQ1 block val – confirmation of human KCNQ1 potassium channel inhibitors. shares compounds with KCNQ1 inh. KCNQ1 cell line, FluxOR thallium flux fluorescence. inhibition, % at 10 µM. 1,600 compounds, 93% hits. AID 588353;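 active = primary screen active, with duplicate mean exceeding buffer control mean plus 3 SD of buffer wells, cut at about 28% in these data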;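 note: 0% = buffer control ratio and 100% = XE991 inhibitor control ratio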
CHO Tl flux – counter-screen for KCNQ1 inhibitors: effect in parental CHO cells. parental CHO-K1, FluxOR thallium flux fluorescence ratio; stronger effect = lower value; zero means no signal rise above baseline. fluorescence ratio (Tl flux) at 10 µM. shares compounds with KCNQ1 inh. AID 588366. 1,600 compounds, 21% hits;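 active = mean of duplicate thallium-flux fluorescence ratios in parental host cells more than 5 SD below the buffer control mean, cut at about 0.38 in these data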;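 note: ratio is peak minus minimum fluorescence divided by baseline fluorescence; actives read low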
KCNQ1 APC inh – human KCNQ1 inhibition validated by electrophysiology; shares compounds with KCNQ1 inh; KCNQ1-CHO cells, automated patch clamp current; calls only at 10 µM; 490 compounds, 20% hits;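 active = KCNQ1 current drop exceeding 3 SD of negative control wells, seen in both duplicate runs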;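 note: steady state current during a 2 s step from -80 to +40 mV; negative values mean current inhibition and positive values mean potentiation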
KCNQ2 inh – rat KCNQ2 inhibition in KCNQ1 inhibitor specificity screen; shares compounds with KCNQ1 inh; KCNQ2 cells, FluxOR thallium flux fluorescence; inhibition, % at 10 µM; 1,600 compounds, 71% hits; AID 651746;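 active = mean percent inhibition of the KCNQ2 thallium signal more than 5 SD above the buffer-only control wells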;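 note: KCNQ2 expressed in CHO cells; 0% = buffer control wells and 100% = XE-991 inhibitor control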
KCNQ1-KCNE1 inh – human KCNQ1/KCNE1 inhibition in KCNQ1 specificity screen; shares compounds with KCNQ1 inh; KCNQ1/KCNE1 cells, FluxOR thallium flux fluorescence; inhibition, % at 10 µM; 1,600 compounds, 77% hits;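 active = mean percent inhibition of duplicate wells above the buffer-only control mean plus 3 SD of those controls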;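 note: 0% = buffer only wells and 100% = XE-991 inhibitor control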
* hit, by the source's call; i = inactive; nt = no result given; + = active, no number. Most compounds without a hit are left out; they make up all but 3.7% or so of the library.

SMILES	KCNK9 inh	hERG protect	KCNK3 inh	KCNQ1 pot	Kir21 block	KCNQ1 inh	KCNQ1 block val	CHO Tl flux	KCNQ2 inh	KCNQ1-KCNE1 inh	others
CCN(CC)S(=O)(=O)c1cc(C)ccc1NC(=S)Nc1cccnc1	i	-13	i	i	-0.04	10*	68*	0.49	61%*	48%*
CN1CCN(C2CCN(S(=O)(=O)c3ccc(C(C)(C)C)cc3)CC2)CC1	i	-12	i	i	-0.78	i	nt	nt	nt	nt
CCc1ccc2c(CC(=O)Nc3cccc(S(=O)(=O)N4CCOCC4)c3)coc2c1	nt	nt	i	nt	nt	nt	nt	nt	nt	nt
NCC12CC3CC(C1)CC(c1ccc(Br)cc1)(C3)C2	i	-17	i	i	-9.5*	6*	66*	0.43	i	124%*
Cc1ccc(OCCCN2CCOCC2)cc1	i	0	i	i	1.2	i	nt	nt	nt	nt
COc1ccccc1C(=O)Nc1ccccc1N1CCCCC1	i	-14	i	i	-1.3	i	nt	nt	nt	nt
O=C(Nc1ccc(OC(F)(F)F)cc1)Oc1ccccc1N1CCCCC1	i	-19	i	i	-0.99	9*	82*	0.48	i	40%*
O=C(CNCCC1=CCCCC1)Nc1ccccc1N1CCCCC1	i	-19	i	i	0.8	8*	132*	0.37*	110%*	179%*
Cc1ccc(C)n1-n1c(C)nc2scc(-c3ccccc3)c2c1=O	i	-3	i	i	-1	i	nt	nt	nt	nt
COc1cccc(CN(C)C(=O)c2ccc(NS(=O)(=O)c3ccc4[nH]c(=O)[nH]c4c3)cc2)c1OC	i	-9	i	i	1.1	i	nt	nt	nt	nt
COC(=O)CN(c1ccc(F)cc1)S(=O)(=O)c1ccccc1	i	-5	i	i	-3.6	i	nt	nt	nt	nt
CN(Cc1ccccn1)Cc1nc(Cc2ccccc2Cl)no1	i	-4	i	i	-0.54	i	nt	nt	nt	nt
Cc1nc2ccc(NS(=O)(=O)c3ccc(C)c(C)c3)cc2s1	i	-7	i	i	-0.02	7*	68*	0.52	i	i
CCOC(=O)C1=C(COC(=O)c2cccc(NC(C)=O)c2)NC(=O)NC1C (stereo not drawn)	i	-6	i	i	-2.2	i	nt	nt	nt	nt
COc1ccc(/C=N/NC(=O)c2cccc(NC(=O)c3ccccc3Cl)c2)cc1	i	-7	i	i	-0.95	i	nt	nt	nt	nt
CC(NCC(=O)Nc1cc(S(=O)(=O)N2CCOCC2)ccc1Cl)c1ccc(Cl)cc1Cl (stereo not drawn)	i	-13	i	i	0	7*	70*	0.43	60%*	92%*
Cc1cc(C)c(S(=O)(=O)N2CCOCC2)c(C)c1N(C)S(=O)(=O)c1ccccc1	i	-16	i	i	-0.2	i	nt	nt	nt	nt
CCC(C)Nc1nc(-c2cccc(OC)c2O)nc2ccccc12 (stereo not drawn)	i	-26	-12*	i	0.89	11*	125*	0.31*	i	139%*
Cc1ccc(O)c(NC(=O)c2ccc3c(c2)C(=O)N(Cc2cccnc2)C3=O)c1	i	-11	i	i	0.66	i	nt	nt	nt	nt
Cc1ccccc1OCC(=O)Nc1ccccc1-c1ccccc1	i	-9	i	i	-0.61	6*	128*	0.39	114%*	178%*	KCNQ1 APC inh=i

Assay outcomes (PubChem)
